We go through two compounds from BindingDB's records for doi:10.1021/jm960807v (University of Florence, 1997).

For the assay, the target named is T1, 3-oxo-5-alpha-steroid 4-dehydrogenase 2 (Homo sapiens, UniProt P31213).
T1 sequence (P31213 whole entry): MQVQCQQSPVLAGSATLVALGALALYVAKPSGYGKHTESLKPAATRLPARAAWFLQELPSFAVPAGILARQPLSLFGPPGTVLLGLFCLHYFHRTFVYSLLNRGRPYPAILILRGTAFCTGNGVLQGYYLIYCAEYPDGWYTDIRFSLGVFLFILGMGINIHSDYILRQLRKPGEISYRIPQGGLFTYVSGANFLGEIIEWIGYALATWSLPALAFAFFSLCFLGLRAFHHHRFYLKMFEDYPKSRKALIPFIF
Kind of assay: Inhibitory activity against 5-alpha Reductase-2 on human prostate homogenates from surgically derived benign hyperplastic tissue. In a few lines:
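Benign hyperplastic human prostate tissue, stored at -80 °C, was homogenized near 0 °C in 50 mM TRIS pH 7.4 with salts, nicotinamide and sucrose, spun at 200g, and the combined supernatants were used. Homogenate (0.1 mg protein) was incubated with 30 nM testosterone (9% [3H]) and 0.3 mM NADPH for 30 min at 37 °C, with the inhibitor added alongside the substrate. Inhibitor range was 10⁻¹⁰–10⁻⁵ M. DHT conversion was read by TLC and scintillation, in duplicate.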

As for `C[C@]12CCC3=C4C(=O)CCN=C4CCC3[C@@H]1CCC2=O` (some centres not stated), the IC50 (usually the concentration that inhibits the measured activity by half) was greater than 100 µM. `C[C@]12CC=C3[C@@H](CCC4=CC(=O)CCN43)C1CCC2=O` (some centres not stated) came in with an IC50 of 4.6 µM.
